A selection: hits, their analogues and other compounds. The true share with any hit is near 3.7%.
HCV NS3 hel inh: blocks Hepatitis C virus NS3 helicase unwinding; NS3 helicase DNA unwinding, Cy5 molecular beacon fluorescence; inhibition, % at 10.9 µM; 290,000 tested, 0.56% active;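 active = inhibition above the mean of all tested compounds plus 3 SD, set per campaign, cut at about 35% in these data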;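 also: 0% = DMSO wells and 100% = thioflavine S control wells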
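Test system: hepatitis C virus NS3 helicase domain fragment enzyme. Also added: annealed dual-labelled DNA beacon duplex, ATP-started. Timing: 60 min unwinding reaction at 25 °C after ATP addition. Technique: Cy5 fluorescence. Measure: % inhibition of unwinding.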
TAAR1 agonist: agonists of human TAAR1; activation, % at 3 µM; AID 624467; CHO RD-HGA16 TAAR1, Fluo-8 calcium fluorescence; vehicle wells 0%, saturating PEA agonist 100%; Q96RJ0; 360,000 tested, 0.99% active;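 active = activation above the mean activation of all test compounds in the run plus 3 SD, cut at about 38% in these data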
Target sequence (Q96RJ0 whole entry, looked up): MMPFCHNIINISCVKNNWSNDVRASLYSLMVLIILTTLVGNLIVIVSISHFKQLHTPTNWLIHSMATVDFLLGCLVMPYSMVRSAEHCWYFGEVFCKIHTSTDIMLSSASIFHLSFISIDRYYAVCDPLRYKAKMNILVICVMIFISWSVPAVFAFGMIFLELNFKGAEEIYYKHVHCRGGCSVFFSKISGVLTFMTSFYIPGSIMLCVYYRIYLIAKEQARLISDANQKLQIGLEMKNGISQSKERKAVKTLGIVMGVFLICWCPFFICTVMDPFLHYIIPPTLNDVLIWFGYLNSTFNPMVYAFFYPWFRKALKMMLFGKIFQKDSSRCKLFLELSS
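Assay system – CHO-derived RD-HGA16 cells with stable Gα16 and human TAAR1 · Compound dosing – one-point dosing at 3 µM (nominal) · Incubation – 17-24 h seeding, 75 min 37 °C dye, 30 min RT · Measured by – kinetic Fluo-8 calcium fluorescence · Control set – DMSO vehicle as 0%, PEA at EC100 as 100% · Repeats – single well for each compound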
rCAG RNA binder: molecules binding r(CAG) RNA repeats | r(CAG) RNA repeat, TO-PRO-1 dye displacement fluorescence | inhibition, % at 3 µM | 370,000 tested, 1.3% active;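 active = inhibition above the plate cutoff, the mean of all test compounds on that plate plus 3 SD, cut at about 35% in these data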;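 also: 0% = DMSO alone and 100% = 100 µM mitoxantrone as full dye displacement; higher means more dye released from RNA so lower well fluorescence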
TAAR1 antag: human TAAR1 antagonism; CHO RD-HGA16 TAAR1, Fluo-8 calcium fluorescence, antagonist; 360,000 tested, 1.5% active; Q96RJ0; AID 624466; inhibition, % at 3 µM;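 active = inhibition above a per-plate cutoff, the mean inhibition of test compounds on that plate plus 3 SD, cut at about 49% in these data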;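 also: 0% = DMSO plus EC80 beta-PEA response and 100% = DMSO alone without agonist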
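Test system – hTAAR1-expressing CHO RD-HGA16 cells, Gα16-coupled · Reagent – β-PEA at EC80 concentration, post-compound challenge · Compound dosing – 3 µM, single point · Timing – 140 s kinetic read after compound, 140 s after agonist · Detection – Fluo-8 intracellular calcium dye fluorescence, real-time kinetic reads · Control set – DMSO and EC80 PEA controls · Repeats – n of 1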
HCV core dimer: blocks dimerization of HCV core protein | TR-FRET GST/Flag-core106 dimerization, 1536-well | inhibition, % at 5 µM | 300,000 tested, 0.33% active;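 active = inhibition above the mean of all tested compounds plus 3 SD, set per screening campaign, cut at about 45% in these data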
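Assay system: Tagged HCV core106 pair (GST and Flag) | Buffer or medium: KF-containing HEPES buffer, pH 7.45, DTT, CHAPS, BSA | Also added: Eu donor and XL665 acceptor anti-tag antibodies | Dosing: One concentration, 5 µM, in 0.5% DMSO | Timing: 4 h at 22.5 °C | Technique: TR-FRET 671 and 617 nm emission | Repeats: Singlicate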
TAAR1 ag conf: human TAAR1 agonism, confirmed | 2,400 tested, 82% active | CHO RD-HGA16 TAAR1, Fluo-8 calcium fluorescence; scaled: DMSO 0%, maximal phenethylamine 100% | activation, % at 3 µM | AID 651783 | shares compounds with TAAR1 agonist;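 active = activation above a cutoff set at the run's mean compound activation plus 3 SD, cut at about 39% in these data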
Ga16 ag counter: nonselective agonist in parental cells, TAAR1 agonist counter-screen; activation, % at 3 µM; CHO-Ga16 parental, Fluo-8 calcium fluorescence; normalized to maximal ATP response, DMSO zero; shares compounds with TAAR1 agonist; AID 651787; 2,400 tested, 50% active;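 active = activation above the run cutoff, the mean activation over all tested wells plus 3 SD, cut at about 12% in these data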;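 also: 0% = DMSO wells and 100% = maximal ATP response on the peak over basal ratio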
TAAR1 desens: TAAR1 response desensitization, agonist counter-screen; inhibition, % at 3 µM; CHO RD-HGA16 hTAAR1, Fluo-8 calcium, beta-PEA response inhibition; shares compounds with TAAR1 agonist; 2,400 tested, 46% active; AID 651951;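 active = inhibition above the run cutoff, the mean inhibition of all test compounds plus 3 SD, cut at about 49% in these data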;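 also: beta-PEA stimulus applied at its EC80; loss of beta-PEA calcium signal after compound pretreatment read as receptor desensitization; 0% = DMSO with beta-PEA at EC80 and 100% = DMSO alone without agonist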
Ga16 antag count: nonselective Ga16 antagonist in TAAR1 agonist counter-screen; shares compounds with TAAR1 agonist; inhibition, % at 3 µM; CHO-Ga16 ATP-induced calcium, Fluo-8 fluorescence; 2,400 tested, 39% active;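 active = inhibition above the plate's mean compound inhibition plus 3 SD, computed per plate, cut at about 22% in these data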;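 also: 0% = EC80 ATP with DMSO and 100% = DMSO wells without ATP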
Active calls of the source: *; i = inactive; x = no result shown; ! = not confirmed by another sample.

SMILES	HCV NS3 hel inh	TAAR1 agonist	rCAG RNA binder	TAAR1 antag	HCV core dimer	TAAR1 ag conf	Ga16 ag counter	TAAR1 desens	Ga16 antag count
COc1cccc2cc(C(C)=O)c(=O)oc12	5	17	2	0	1	x	x	x	x
CCCN(CC1CC1)C(=O)CNc1nnnn1-c1ccccc1	x	x	3	x	x	x	x	x	x
O=C(Nc1cc(S(=O)(=O)N2CCOCC2)ccc1N1CCCC1)C1COc2ccccc2O1 (configuration not stated)	9	2	-1	-21	4	x	x	x	x
CCOC(=O)C1=C[C@@H](CC)N(S(=O)(=O)c2ccc(C)cc2)[C@H]1c1ccccc1	x	0	-2	7	x	x	x	x	x
CCN1CCN(CCNC(=O)c2ccc(/C=C3/Sc4ccccc4N(Cc4ccccc4C)C3=O)cc2)CC1	-60	60*	0	32	x	72*	46*	65*	56*
CN1C(=O)c2cc(NC(=O)Nc3ccccc3)ccc2OC[C@H]2O[C@@H](CC(=O)N[C@H]3CCN(Cc4ccccc4)C3)CC[C@@H]21	x	x	4	x	x	x	x	x	x
O=C(CCCN1C(=O)c2ccccc2C1=O)N1CCc2ccccc2C1	4	69*	5	21	1	83*	0	46	11
COC(=O)[C@]12C[C@H](CC(=O)NCc3cccc4ccccc34)C(=O)N(Cc3cccc4ccccc34)C1=C[C@H](C(C)(C)C)O[C@@H]2C	x	x	11	x	x	x	x	x	x
Oc1ccc(C2CNCCc3c2cc(O)c(O)c3Cl)cc1 (configuration not stated)	x	62*!	-1	13	-3	81*	0	76*	10
CC1CC(C)CN(C(=O)c2cccc(S(=O)(=O)NCc3ccccc3)c2)C1 (configuration not stated)	x	58*	-2	4	x	50*	2	14	15
O=C(NCc1cccc(F)c1)c1cccc2c1C(=O)c1ccc(N3CCOCC3)cc1S2(=O)=O	x	15	1	49	x	x	x	x	x
CCCN1C(=O)c2[nH]nc(-c3ccccc3)c2C1c1ccc(F)cc1 (configuration not stated)	x	1	0	-44	x	x	x	x	x
O=S1(=O)c2c(cccc2N2CCC[C@@H]2CO)OCCCN1C1CC1	x	x	4	x	x	x	x	x	x
COc1ccccc1N1CCN(Cc2nc(N)nc(Nc3ccc(C)cc3)n2)CC1	-6	11	-5	8	3	x	x	x	x
CCN(c1ccccc1)S(=O)(=O)c1ccc(C(=O)N(CCCN(C)C)c2nc3c(C)cccc3s2)cc1	-40	43*	-3	29	-18	33	16*	37	32*
CC(=O)c1ccc(NC(=O)CC(NCCC2=CCCCC2)C(=O)O)cc1 (configuration not stated)	5	45*	4	-8	2	74*	0	15	-1
O=[N+]([O-])c1cc(Cl)c2cccnc2c1O	14	44*	11	7	-9	6	10	5	6
CCOC(=O)C1(Cc2cccc(Cl)c2)CCCN(C(=O)c2ccco2)C1 (configuration not stated)	-12	0	-3	-45	4	x	x	x	x
Cc1ccc(C(=O)CSc2nnc(-c3ccccn3)n2-c2ccccc2)cc1	x	x	3	x	x	x	x	x	x
CC(C)(C)c1ccc(C(=O)NC(=S)NNC(=O)c2cccs2)cc1	13	174*	11	105*	2	159*	129*	107*	102*
NC(Cc1ccc(F)cc1)c1csc(Nc2cc(Oc3ccccc3)ncn2)n1 (configuration not stated)	x	71*	18	44	x	85*	36*	61*	43*
COC(=O)c1cc2c(c3c4cc(C)ccc4n(S(=O)(=O)c4cccc(C)c4)c13)C(=O)N(Cc1ccccc1OC)C2	x	0	16	-34	x	x	x	x	x
CCN(CC)c1ccc(C=C2SC(=S)NC2=O)cc1	x	120*	25	105*	x	97*	104*	101*	98*
CCc1ccc(N(C(=O)CNC(=O)c2ccco2)C(C(=O)NCC2CCCO2)c2ccccc2)cc1 (configuration not stated)	-10	8	-12	9	2	x	x	x	x
O=C(O)c1ccccc1-c1ccc(/C=C/c2cc(C(F)(F)F)[nH]c(=O)n2)o1	15	237*	i	33	x	69*	117*	25	28*
SMILES	HCV NS3 hel inh	TAAR1 agonist	rCAG RNA binder	TAAR1 antag	HCV core dimer	TAAR1 ag conf	Ga16 ag counter	TAAR1 desens	Ga16 antag count
COCCCNC(=O)c1ccc(Cn2c(=O)c3ccccc3n(Cc3ccc([N+](=O)[O-])cc3)c2=O)cc1	x	x	5	x	x	x	x	x	x
C#CCNC(=O)c1cnn(-c2ccccc2)c1N	x	x	1	x	x	x	x	x	x
COc1ccc2c(COC(=O)CNS(=O)(=O)c3ccccc3)cc(=O)oc2c1	x	2	10	-22	x	x	x	x	x
CC(CCc1ccccc1)NC(=O)c1ccccc1C(=O)O (configuration not stated)	-1	48*	-3	-12	10	63*	20*	2	2
COC(=O)c1cc(C(=O)c2cc(F)ccc2O)cn2c(=O)c3c(C)c(C)sc3nc12	5	2	7	1	-1	x	x	x	x
O=C(N/N=C/c1cccc(O)c1)N/N=C/c1cccc(O)c1	0	46*	2	16	6	81*	1	38	11
Nc1ccc2c(c1)OCCOCCOCCOCCOCCO2	-9	2	0	-9	-2	x	x	x	x
C[C@@H]1[C@@H](c2ccccc2)c2cc3ccccc3nc2C(=O)C[C@@H]1C(=O)N1CCCC1	x	x	10	x	x	x	x	x	x
CCOC(=O)/C(=C\C=C1/Sc2cc(OCC)c(OCC)cc2N1CC)C(C)=O	1	121*	-78	62*	-22	167*	225*	80*	86*
Cc1ccccc1OC(C)C(=O)Nc1ccc(S(=O)(=O)Nc2nccs2)cc1 (configuration not stated)	0	2	35	0	-2	x	x	x	x
CCC/C(=C1/c2ccccc2C(=O)N1c1ccccc1)c1ccc(C=O)o1	x	-1	15	-8	x	x	x	x	x
O=C(Nc1ccc2oc(-c3ccncc3)nc2c1)c1ccccc1F	-2	50*	-5	13	-3	5	20*	-1	14
Cc1nc2ccccc2c(=O)n1/N=C/c1ccccc1O	-5	-2	3	7	-1	x	x	x	x
O=C(CCS(=O)(=O)c1ccc2c(c1)NC(=O)CO2)NCCc1ccccc1	0	66*	1	27	-4	62*	-1	5	-1
COC(=O)[C@]12C[C@H](CC(=O)N3CCOCC3)C(=O)N(Cc3cccc4ccccc34)C1=C[C@H](C(C)(C)C)O[C@@H]2C	x	x	3	x	x	x	x	x	x
Cc1ccc(-n2nnnc2SCC(=O)c2c(N)n(C3CC3)c(=O)[nH]c2=O)c(C)c1	x	55*	5	-18	x	24	8	-6	-9
O=C(O)c1ccccc1C(=O)c1ccc(Cl)cc1	-7	-3	0	-8	-3	x	x	x	x

Source: PubChem (The Scripps Research Institute Molecular Screening Center)
